From ChEMBL document CHEMBL3804796, “Discovery of Novel 3,3-Disubstituted Piperidines as Orally Bioavailable, Potent, and Efficacious HDM2-p53 Inhibitors” (ACS Med Chem Lett, 2016) come the findings set out here.

Active and inactive are the calls of the source. The calls are words filed in the database; no cut-off is given here.

One test deals with LNCaP. In words: Antiproliferative activity against human LNCAP cells expressing wild type p53 after 72 hrs by CellTitre-Glo assay. The test is classed as functional, cell-based. The gist of the method:
(§1)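 Cell lines exposed to compound for 72 h; viability read by CellTiter-Glo and IC50 derived. p53 coding-region mutation status of each line established by direct sequencing.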

Test [1] can be described thus: Antitumor activity against human SJSA1 cells xenografted in nude mouse assessed as tumor growth inhibition at 200 mg/kg, po qd continuously for 30 days relative to control. It counts as functional. The conditions noted are these: SJSA-1, po, 720 h, read-out: TGI. The method, boiled down:
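Nude mice bearing SJSA-1 osteosarcoma xenografts, n = 5 per group. Oral dosing in 20% HPBCD, given either intermittently (daily, 3 days on/4 days off) or continuously daily. Body weight was monitored against a vehicle control group.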

A further test deals with ACHN. The test is described as follows: Antiproliferative activity against human ACHN cells expressing wild type p53 after 72 hrs by CellTitre-Glo assay. The test is classed as functional, cell-based. The gist of the method: as §1

In the case of `CCC[C@H]1N(C(=O)c2cnccc2C(F)(F)F)CCC[C@@]1(Oc1csc(C(F)(F)F)c1)C(=O)N1CCN(c2ccccc2OCCCC(=O)O)CC1`, the outcome in the test with LNCaP and in the test on ACHN was Active. In test [1], the inhibition in vivo at 200 mg/kg came out at 60%.
